Experimental data reported in ChEMBL document CHEMBL2346548, “Design, synthesis, and structure-activity relationship studies of tryptanthrins as antitubercular agents” (J Nat Prod, 2013).
≈ marks a conversion by molar mass, not a printed value.

How the values were obtained:
[1] = system: Mycobacterium tuberculosis; assay: Antitubercular activity against Mycobacterium tuberculosis H37Rv incubated at 37 degC for 7 days by microplate alamar blue assay; type: functional; conditions: for MIC: Mycobacterium tuberculosis, H37Rv, 168 h
Summary of the method: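 Mtb H37Rv was grown in 7H9 broth with glycerol, Casitone, 10% OADC and 0.05% Tween 80 to OD600 0.4. Compounds were 2-fold serially diluted from DMSO stocks in 7H9, and wells were inoculated at 2 × 10⁵ CFU/mL. After 7 days at 37 °C, Alamar Blue was added and read after a further 24 h. MIC was the lowest concentration preventing the blue-to-pink change.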

Vero = assay: Cytotoxicity against african green monkey Vero cells; type: cell-based, Chlorocebus sabaeus
[2] = system: Mycobacterium tuberculosis; assay: Antitubercular activity against Mycobacterium tuberculosis H37Rv incubated at 37 degC for 14 days in presence of 40% human serum by microplate alamar blue assay; type: functional; conditions: 336 h
Summary of the method: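 This is the MABA run in 7H9 broth containing 40% human serum. Compounds were 2-fold serially diluted, and wells were inoculated with H37Rv at 2 × 10⁵ CFU/mL. Incubation was at 37 °C for 14 days, then Alamar Blue was added. MIC was the lowest concentration preventing the blue-to-pink colour change.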

[3] = Chlorocebus sabaeus, Vero, read-out: IC50

Q: How did the MBC90 [1] turn out when O=C1c2cc(F)ccc2-n2c1nc1ncccc1c2=O was run?
A: 1 µg/mL (≈ 3.74 µM)

Q: And the MIC [1]?
A: 1 µg/mL (≈ 3.74 µM)

Q: What about the IC50 (Vero; [3]) of the same molecule?
A: 0.3 µg/mL (≈ 1.12 µM)

Q: And the MIC [2]?
A: 2 µg/mL

Q: For O=C1c2ccc(N3CCOCC3)cc2-n2c1nc1ccncc1c2=O, which MIC [1] is on record?
A: 32 µg/mL (≈ 95.7 µM)

Q: And the IC50 (Vero; [3])?
A: > 20 µg/mL

Q: What about the MIC [2] of the same molecule?
A: > 32 µg/mL

Q: What does the source list for O=C1C2=Nc3ccccc3CN2c2ccc(OC(F)(F)F)cc21?
A: MIC [1]: 0.125 µg/mL (≈ 0.393 µM); IC50 (Vero; [3]): 1.3 µg/mL (≈ 4.08 µM); MIC [2]: 0.5 µg/mL

Q: With O=C1c2ccc(N3CCNCC3)cc2-n2c1nc1ccncc1c2=O as the molecule, how does the MIC [1] read?
A: > 4 µg/mL

Q: And the IC50 (Vero; [3])?
A: 11 µg/mL (≈ 33 µM)

Q: And the MIC [2]?
A: > 4 µg/mL

Q: With O=C1c2ccc(N3CCCCC3)cc2-n2c1nc1ccncc1c2=O as the molecule, how does the MIC [1] read?
A: 16 µg/mL (≈ 48.1 µM)

Q: What about the IC50 (Vero; [3]) of the same molecule?
A: 20 µg/mL (≈ 60.2 µM)

Q: What about the MIC [2] of the same molecule?
A: > 32 µg/mL

Q: How did the MIC [1] turn out when CC(C)(C)OC(=O)N1CCN(c2ccc3c(c2)-n2c(nc4ccncc4c2=O)C3=O)CC1 was run?
A: 16 µg/mL (≈ 36.9 µM)

Q: And the IC50 (Vero; [3])?
A: 24 µg/mL (≈ 55.4 µM)

Q: And the MIC [2]?
A: > 32 µg/mL

Q: Which MIC [1] does the source give for O=C1c2ccc(Cl)cc2-n2c1nc1ccncc1c2=O here?
A: 0.125 µg/mL (≈ 0.441 µM)

Q: What about the IC50 (Vero; [3]) of the same molecule?
A: 9 µg/mL (≈ 31.7 µM)

Q: What about the MIC [2] of the same molecule?
A: 1 µg/mL

Q: For O=C1c2cc(Br)ccc2-n2c1nc1ncccc1c2=O, which MIC [1] is on record?
A: 16 µg/mL (≈ 48.8 µM)

Q: And the IC50 (Vero; [3])?
A: > 20 µg/mL

Q: What about the MIC [2] of the same molecule?
A: 32 µg/mL

Q: With O=C1c2ccc(N3CCCCC3)cc2-n2c1nc1ncccc1c2=O as the molecule, how does the MIC [1] read?
A: 4 µg/mL (≈ 12 µM)

Q: And the IC50 (Vero; [3])?
A: 81 µg/mL (≈ 244 µM)

Q: And the MIC [2]?
A: 16 µg/mL

Q: With O=C1c2ccc(N3CCOCC3)cc2-n2c1nc1ncccc1c2=O as the molecule, how does the IC50 (Vero; vero) read?
A: ND(Insoluble)

Q: For CC(C)(C)OC(=O)N1CCN(c2ccc3c(c2)-n2c(nc4ncccc4c2=O)C3=O)CC1, which IC50 (Vero; vero) is on record?
A: ND(Insoluble)

Q: What does the source list for O=C1c2ccc(N3CCCCC3)cc2-n2c1nc1ccccc1c2=O?
A: MIC [1]: > 128 µg/mL; IC50 (Vero; [3]): 18 µg/mL (≈ 54.3 µM); MIC [2]: > 128 µg/mL

Q: Which IC50 (Vero; vero) does the source give for O=C1c2ccc(N3CCCC3)cc2-n2c1nc1ccccc1c2=O here?
A: ND(Insoluble)

Q: How did the MIC [1] turn out when O=C1c2ccc(N3CCC(O)C3)cc2-n2c1nc1ccccc1c2=O (stereo not drawn) was run?
A: 8 µg/mL (≈ 24 µM)

Q: What about the IC50 (Vero; [3]) of the same molecule?
A: 27 µg/mL (≈ 81 µM)

Q: What about the MIC [2] of the same molecule?
A: 8 µg/mL

Q: O=C1c2ccc(N3CCC(O)CC3)cc2-n2c1nc1ccccc1c2=O was tested. Which MIC [1] did it give?
A: 16 µg/mL (≈ 46.1 µM)

Q: And the IC50 (Vero; [3])?
A: 31 µg/mL (≈ 89.2 µM)

Q: And the MIC [2]?
A: 16 µg/mL

Q: For CCOC(=O)c1ccc2c(c1)C(=O)c1nc3c(OC)cccc3c(=O)n1-2, which MBC90 [1] is on record?
A: 1 µg/mL (≈ 2.85 µM)

Q: And the MIC [1]?
A: 0.125 µg/mL (≈ 0.357 µM)

Q: And the IC50 (Vero; [3])?
A: 16 µg/mL (≈ 45.7 µM)

Q: And the MIC [2]?
A: 4 µg/mL

Q: With Cl.O=C1c2ccc(N3CCNCC3)cc2-n2c1nc1ccccc1c2=O as the molecule, how does the MBC90 [1] read?
A: >16 µg/mL

Q: What about the MIC [1] of the same molecule?
A: 8 µg/mL

Q: What about the IC50 (Vero; [3]) of the same molecule?
A: 16 µg/mL

Q: What about the MIC [2] of the same molecule?
A: 8 µg/mL

Q: With O=C1c2ccc(N3CCNCC3)cc2-n2c1nc1ccccc1c2=O as the molecule, how does the MBC90 [1] read?
A: >2 µg/mL

Q: And the MIC [1]?
A: 0.5 µg/mL (≈ 1.5 µM)

Q: What about the IC50 (Vero; [3]) of the same molecule?
A: > 2 µg/mL

Q: And the MIC [2]?
A: > 2 µg/mL

Q: What does the source list for CCN(CCN(C)C)c1ccc2nc3n(c(=O)c2c1)-c1ccc(Cl)cc1C3=O?
A: MBC90 [1]: 4 µg/mL (≈ 10.1 µM); MIC [1]: 16 µg/mL (≈ 40.3 µM); IC50 (Vero; [3]): 32 µg/mL (≈ 80.6 µM); MIC [2]: 16 µg/mL

Q: What does the source list for O=C1C2=Nc3ncccc3CN2c2ccc(OC(F)(F)F)cc21?
A: MIC [1]: 16 µg/mL (≈ 50.1 µM); IC50 (Vero; [3]): 4.4 µg/mL (≈ 13.8 µM)

Q: With O=C1C2=Nc3ncccc3CN2c2ccccc21 as the molecule, how does the MIC [1] read?
A: 32 µg/mL (≈ 136 µM)

Q: And the IC50 (Vero; [3])?
A: 4.8 µg/mL (≈ 20.4 µM)

Q: Which MIC [1] does the source give for O=C1C2=Nc3ncccc3CN2c2ccc(Cl)cc21 here?
A: 16 µg/mL (≈ 59.3 µM)

Q: What about the IC50 (Vero; [3]) of the same molecule?
A: > 10 µg/mL

Q: Which MBC90 [1] does the source give for COc1ccc2c(c1)C(=O)c1nc3ccccc3c(=O)n1-2 here?
A: 0.5 µg/mL (≈ 1.8 µM)

Q: What about the MIC [1] of the same molecule?
A: 1 µg/mL (≈ 3.59 µM)

Q: What about the IC50 (Vero; [3]) of the same molecule?
A: 5.5 µg/mL (≈ 19.8 µM)

Q: What about the MIC [2] of the same molecule?
A: 2 µg/mL

Q: For O=C1c2ccccc2-n2c1nc1ccc([N+](=O)[O-])cc1c2=O, which MBC90 [1] is on record?
A: 32 µg/mL (≈ 109 µM)

Q: What about the MIC [1] of the same molecule?
A: 16 µg/mL (≈ 54.6 µM)

Q: And the IC50 (Vero; [3])?
A: 64 µg/mL (≈ 218 µM)

Q: And the MIC [2]?
A: 32 µg/mL

Q: Which MIC [1] does the source give for O=C1c2ccc(Cl)cc2-n2c1nc1ncccc1c2=O here?
A: 1 µg/mL (≈ 3.53 µM)

Q: And the IC50 (Vero; [3])?
A: 7 µg/mL (≈ 24.7 µM)

Q: What about the MIC [2] of the same molecule?
A: 2 µg/mL

Q: Which MBC90 [1] does the source give for O=C1c2cc([N+](=O)[O-])ccc2-n2c1nc1ncccc1c2=O here?
A: 4 µg/mL (≈ 13.6 µM)

Q: What about the MIC [1] of the same molecule?
A: 0.5 µg/mL (≈ 1.7 µM)

Q: What about the IC50 (Vero; [3]) of the same molecule?
A: < 0.2 µg/mL

Q: And the MIC [2]?
A: 4 µg/mL

Q: Which MIC [1] does the source give for Nc1ccc2c(c1)C(=O)c1nc3ccccc3c(=O)n1-2 here?
A: 8 µg/mL (≈ 30.4 µM)

Q: What about the MIC [2] of the same molecule?
A: 16 µg/mL

Q: With CS(=O)(=O)Nc1ccc2c(c1)C(=O)c1nc3ccccc3c(=O)n1-2 as the molecule, how does the MBC90 [1] read?
A: 2 µg/mL (≈ 5.86 µM)

Q: What about the MIC [1] of the same molecule?
A: 4 µg/mL (≈ 11.7 µM)

Q: And the IC50 (Vero; [3])?
A: > 8 µg/mL

Q: What about the MIC [2] of the same molecule?
A: > 8 µg/mL
